From ChEMBL document CHEMBL1123011, “Isoxazoles with antipicornavirus activity” (1985)
≈ marks a conversion by molar mass, not a printed value. Calls of active or inactive are those of the source. No cut-off for these calls is given here.

Key:
[1] = Maximum testable level of compound was evaluated; format: functional
How it was run: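 In the HeLa (Ohio) plaque-overlay system, Me2SO-solubilized compound was twofold serially diluted into the agarose overlay. Uninfected cell controls were run alongside and cells were stained with crystal violet after 3 days. The maximum testable level was taken as the concentration below which no cytotoxic effects were seen.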

[2] = tested on: rhinovirus A2; assay: (§1) In vitro anti-picornavirus activity against Rhinovirus type-2.; format: functional; settings: Rhinovirus A
How it was run: (§2)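 HeLa (Ohio) monolayers (day-old, 90%) were infected at about 80 pfu/well and adsorbed at least 1 h at 33 °C in 2% CO2. After 3 days at 33 °C they were fixed with formaldehyde and stained with crystal violet. MIC was the concentration giving 50% fewer plaques.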

[3] = tested on: Poliovirus 2; assay: Compound tested in vitro for anti-picornavirus activity against Poliovirus type-2; NA=Not Active; format: functional, organism-based
How it was run: (§3)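 Plaque-reduction assay on day-old HeLa (Ohio) monolayers at 90% confluence, infected with polio-2 at ca. 80 pfu/well. Adsorption was at least 1 h at 37 °C in 2% CO2. Cells were then overlaid in duplicate with drug in M-199/calf serum/agarose (Me2SO stock at 10 mg/mL, twofold dilutions) and held 3 days. Plaques were fixed with formaldehyde, stained with crystal violet and counted. MIC is the concentration giving 50% plaque reduction.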

[4] = tested on: Poliovirus 2; assay: In vitro for anti-picornavirus activity against Poliovirus type-2; Not Active.; format: functional, organism-based; how it was run: as §3
[5] = tested on: rhinovirus A2; assay: as §1; format: functional; settings: Rhinovirus A; remark: listed apart in the source
How it was run: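 HeLa (Ohio) monolayers (day-old, 90%) were infected at about 80 pfu/well and adsorbed at least 1 h at 33 °C in 2% CO2. After 3 days at 33 °C they were fixed with formaldehyde and stained with crystal violet.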

[6] = tested on: Poliovirus 2; assay: In vitro anti-picornavirus activity against Poliovirus type-2.; format: functional; settings: Enterovirus C
[7] = tested on: rhinovirus A2; assay: In vitro anti-picornavirus activity against Rhinovirus type-2; Not Active.; format: functional, organism-based; how it was run: as §2
[8] = tested on: Poliovirus 2; assay: Compound tested in vitro for anti-picornavirus activity against Poliovirus type-2; format: functional; settings: Enterovirus C; how it was run: as §3
[9] = tested on: Poliovirus 2; assay: Compound tested in vitro for anti-picornavirus activity against Poliovirus type-2; NA=Not Active.; format: functional, organism-based; how it was run: as §3

SMILES: CCc1noc(CC)c1CCCCCCOc1ccc(F)cc1Cl
- MTL [1]: 12.5 µg/mL
- MIC [2]: 3.1 µg/mL (≈ 8.76 µM)
- MIC [3]: inactive

SMILES: CCOC(=O)c1cccc(OCCCCCCCc2cc(C)no2)c1
- MTL [1]: 12.5 µg/mL
- MIC [4]: inactive
- MIC [5]: 1.6 µg/mL (≈ 4.63 µM)

SMILES: Cc1cc(CCCCCCCOc2ccc(C(C)C)cc2)on1
- MTL [1]: 12.5 µg/mL
- MIC [6]: 0.04 µg/mL (≈ 0.127 µM)
- MIC [5]: 1 µg/mL (≈ 3.17 µM)

SMILES: CCOC(=O)c1ccc(OCCCCCCCc2c(CC)noc2CC)cc1
- MTL [1]: 12 µg/mL
- MIC [6]: 0.4 µg/mL (≈ 1.03 µM)
- MIC [5]: 0.05 µg/mL (≈ 0.129 µM)

SMILES: Cc1cc(CCCCCCCOc2ccc(OC(C)C)cc2)on1
- MTL [1]: 12.5 µg/mL
- MIC [6]: 0.1 µg/mL (≈ 0.302 µM)
- MIC [5]: 0.7 µg/mL (≈ 2.11 µM)

SMILES: CC(=O)c1ccc(OCCCCCCCc2cc(C)no2)cc1
- MTL [1]: 12.5 µg/mL
- MIC [6]: 0.01 µg/mL (≈ 0.0317 µM)
- MIC [5]: 1.6 µg/mL (≈ 5.07 µM)

SMILES: Cc1cc(CCCCCCCOc2ccc(C(=O)N(C)C)cc2)on1
- MIC [7]: inactive
- MTL [1]: 3.1 µg/mL
- MIC [6]: 2.5 µg/mL (≈ 7.26 µM)

SMILES: CCCOC(=O)c1ccc(OCCCCCCCc2cc(C)no2)cc1
- MTL [1]: 25 µg/mL
- MIC [4]: inactive
- MIC [5]: 0.07 µg/mL (≈ 0.195 µM)

SMILES: CCc1noc(CC)c1CCCCCCOc1ccccc1F
- MTL [1]: 6.2 µg/mL
- MIC [2]: 3.1 µg/mL (≈ 9.71 µM)
- MIC [3]: inactive

SMILES: COc1ccc(OCCCCCCCc2cc(C)no2)c([N+](=O)[O-])c1
- MTL [1]: 3.1 µg/mL
- MIC [6]: 0.2 µg/mL (≈ 0.574 µM)
- MIC [5]: 0.3 µg/mL (≈ 0.861 µM)

SMILES: Cc1cc(CCCCCCCOc2ccc(C(=O)OC(C)C)cc2)on1
- MTL [1]: 12.5 µg/mL
- MIC [6]: 0.9 µg/mL (≈ 2.5 µM)
- MIC [5]: 0.2 µg/mL (≈ 0.556 µM)

SMILES: CCc1noc(CC)c1CCCCCCOc1ccc(OC)cc1C(=O)OC
- MIC [7]: inactive
- MTL [1]: 12 µg/mL
- MIC [8]: 2.9 µg/mL (≈ 7.45 µM)

SMILES: CCC(=O)c1ccc(OCCCCCCCc2cc(C)no2)cc1
- MTL [1]: 6.2 µg/mL
- MIC [6]: 0.4 µg/mL (≈ 1.21 µM)
- MIC [5]: 1.7 µg/mL (≈ 5.16 µM)

SMILES: CCOC(=O)c1ccc(OCCCCCCc2cc(C)no2)cc1
- MTL [1]: 12.5 µg/mL
- MIC [2]: 0.01 µg/mL (≈ 0.0302 µM)
- MIC [8]: 0.8 µg/mL (≈ 2.41 µM)

SMILES: CCc1noc(CC)c1CCCCCCOc1ccc(OC)cc1[N+](=O)[O-]
- MTL [1]: 6 µg/mL
- MIC [6]: 1.5 µg/mL (≈ 3.98 µM)
- MIC [5]: 0.3 µg/mL (≈ 0.797 µM)

SMILES: CCOC(=O)c1ccc(OCCCCCCCc2cc(C)no2)cc1
- MTL [1]: 2.5 µg/mL
- MIC [6]: 0.8 µg/mL (≈ 2.32 µM)
- MIC [5]: 0.025 µg/mL (≈ 0.0724 µM)

SMILES: CCc1noc(CC)c1CCCCCCOc1ccc(OC)cc1Br
- MTL [1]: 6 µg/mL
- MIC [2]: 0.4 µg/mL (≈ 0.975 µM)
- MIC [3]: inactive

SMILES: CCOC(=O)c1ccc(OCCCCCc2cc(C)no2)cc1
- MTL [1]: 12.5 µg/mL
- MIC [2]: 0.015 µg/mL (≈ 0.0473 µM)
- MIC [8]: 0.6 µg/mL (≈ 1.89 µM)

SMILES: Cc1cc(CCCCCCCOc2ccc(C(N)=O)cc2)on1
- MIC [7]: inactive
- MTL [1]: 12.5 µg/mL
- MIC [4]: inactive

SMILES: Cc1cc(CCCCCCCOc2ccc(C(=O)NN)cc2)on1
- MTL [1]: 12.5 µg/mL
- MIC [4]: inactive
- MIC [5]: 0.64 µg/mL (≈ 1.93 µM)

SMILES: CCc1noc(CC)c1CCCCCCOc1c(OC)cccc1OC
- MTL [1]: 6.2 µg/mL
- MIC [2]: 3.1 µg/mL (≈ 8.58 µM)
- MIC [3]: inactive

SMILES: Cc1cc(CCCCCCCOc2ccc(Cl)cc2)on1
- MTL [1]: 3.1 µg/mL
- MIC [6]: 0.3 µg/mL (≈ 0.975 µM)
- MIC [5]: 1.5 µg/mL (≈ 4.87 µM)

SMILES: COc1ccc(OCCCCCCCCc2cc(C)no2)c(Cl)c1
- MTL [1]: 12.5 µg/mL
- MIC [6]: 0.65 µg/mL (≈ 1.85 µM)
- MIC [5]: 0.16 µg/mL (≈ 0.455 µM)

SMILES: CCc1noc(CC)c1CCCCCCOc1cccc(I)c1
- MTL [1]: 12.5 µg/mL
- MIC [2]: 6.3 µg/mL (≈ 14.7 µM)
- MIC [3]: inactive

SMILES: CCc1noc(CC)c1CCCCCCOc1ccc(Br)cc1
- MIC [7]: inactive
- MTL [1]: 6 µg/mL
- MIC [3]: inactive

SMILES: CCOC(=O)c1ccc(OCCCCCCCCc2c(CC)noc2CC)cc1
- MTL [1]: 12.5 µg/mL
- MIC [4]: inactive
- MIC [5]: 0.4 µg/mL (≈ 0.996 µM)

SMILES: CCc1noc(CC)c1CCCCCCOc1ccc(OC)cc1
- MTL [1]: 6.2 µg/mL
- MIC [2]: 3.1 µg/mL (≈ 9.35 µM)
- MIC [3]: inactive

SMILES: CCOC(=O)c1ccc(OCCCCCCc2c(CC)noc2CC)cc1
- MTL [1]: 6.2 µg/mL
- MIC [2]: 0.1 µg/mL (≈ 0.268 µM)
- MIC [8]: 0.5 µg/mL (≈ 1.34 µM)

SMILES: CCc1noc(CC)c1CCCCCCOc1ccc(C(=O)OC)cc1Br
- MTL [1]: 12.5 µg/mL
- MIC [2]: 0.4 µg/mL (≈ 0.912 µM)
- MIC [8]: 2.2 µg/mL (≈ 5.02 µM)

SMILES: Cc1cc(CCCCCCCOc2ccc([N+](=O)[O-])cc2)on1
- MIC [7]: inactive
- MTL [1]: 1.6 µg/mL
- MIC [6]: 1.5 µg/mL (≈ 4.71 µM)

SMILES: CCc1noc(CC)c1CCCCCCOc1ccc(OC)cc1C(=O)O
- MIC [7]: inactive
- MTL [1]: 12.5 µg/mL
- MIC [3]: inactive

SMILES: CCc1noc(CC)c1CCCCCCOc1ccccc1C(F)(F)F
- MTL [1]: 6.2 µg/mL
- MIC [2]: 3.1 µg/mL (≈ 8.39 µM)
- MIC [3]: inactive

SMILES: CCc1noc(CC)c1CCCCCCOc1ccc(C(=O)OC)cc1Cl
- MTL [1]: 1.6 µg/mL
- MIC [2]: 0.4 µg/mL (≈ 1.02 µM)
- MIC [8]: 0.61 µg/mL (≈ 1.55 µM)

SMILES: CCc1noc(CC)c1CCCCCCOc1c(Cl)cccc1Cl
- MTL [1]: 12 µg/mL
- MIC [2]: 1.6 µg/mL (≈ 4.32 µM)
- MIC [8]: 5.9 µg/mL (≈ 15.9 µM)

SMILES: Cc1ccc(OCCCCCCCc2cc(C)no2)c(Cl)c1
- MTL [1]: 6.2 µg/mL
- MIC [6]: 0.8 µg/mL (≈ 2.49 µM)
- MIC [5]: 1.2 µg/mL (≈ 3.73 µM)

SMILES: CCc1noc(CC)c1CCCCCCOc1ccc(SC)cc1
- MIC [7]: inactive
- MTL [1]: 12.5 µg/mL
- MIC [8]: 0.6 µg/mL (≈ 1.73 µM)

SMILES: CCc1noc(CC)c1CCCCCCOc1ccc(C(=O)O)cc1
- MIC [7]: inactive
- MTL [1]: 3.1 µg/mL
- MIC [3]: inactive

SMILES: CCc1noc(CC)c1CCCCCCOc1ccc(O)cc1
- MIC [7]: inactive
- MTL [1]: 25 µg/mL
- MIC [3]: inactive

SMILES: COc1ccc(OCCCCCCc2cc(C)no2)c(Cl)c1
- MTL [1]: 12.5 µg/mL
- MIC [2]: 0.8 µg/mL (≈ 2.47 µM)
- MIC [8]: 0.3 µg/mL (≈ 0.926 µM)

SMILES: COc1ccc(OCCCCCc2cc(C)no2)c(Cl)c1
- MTL [1]: 12.5 µg/mL
- MIC [2]: 0.4 µg/mL (≈ 1.29 µM)
- MIC [8]: 0.2 µg/mL (≈ 0.646 µM)

SMILES: CCc1noc(CC)c1CCCCCCOc1ccc2c(c1)OCO2
- MIC [7]: inactive
- MTL [1]: 6.2 µg/mL
- MIC [3]: inactive

SMILES: Cc1cc(CCCCCCCOc2ccc(OCc3ccccc3)cc2)on1
- MIC [7]: inactive
- MTL [1]: 12.5 µg/mL

SMILES: CCc1noc(CC)c1CCCCCCOc1ccc(OC)cc1Cl
- MIC [9]: inactive
- MTL [1]: 12 µg/mL
- MIC [2]: 0.8 µg/mL (≈ 2.19 µM)

SMILES: CCOC(=O)c1ccc(OCCCCCCCCc2cc(C)no2)cc1
- MTL [1]: 12.5 µg/mL
- MIC [4]: inactive
- MIC [5]: 0.05 µg/mL (≈ 0.139 µM)

SMILES: COC(=O)c1ccc(OCCCCCCCc2cc(C)no2)cc1
- MTL [1]: 6.2 µg/mL
- MIC [6]: 0.4 µg/mL (≈ 1.21 µM)
- MIC [5]: 3 µg/mL (≈ 9.05 µM)

SMILES: Cc1cc(CCCCCCCOc2ccc(C(=O)OC(C)(C)C)cc2)on1
- MTL [1]: 2.5 µg/mL
- MIC [6]: 1.2 µg/mL (≈ 3.21 µM)
- MIC [5]: 6.2 µg/mL (≈ 16.6 µM)

SMILES: CCOC(=O)c1ccc(OCCCCc2cc(C)no2)cc1
- MTL [1]: 6.2 µg/mL
- MIC [2]: 3.1 µg/mL (≈ 10.2 µM)
- MIC [3]: inactive

SMILES: Cc1cc(CCCCCCCOc2ccccc2)on1
- MTL [1]: 6.2 µg/mL
- MIC [6]: 1.7 µg/mL (≈ 6.22 µM)
- MIC [5]: 1.2 µg/mL (≈ 4.39 µM)
